The values that follow come from ChEMBL document CHEMBL1275462 (Antimicrob Agents Chemother, 2008).

In experiment [1] the test system is Staphylococcus aureus. The experiment in a line: Antimicrobial activity against methicillin-resistant Staphylococcus aureus BK2529 by Etest. In kind it is functional. Put shortly:
(§1)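 Etest (manufacturer's method) and population analysis: overnight cultures serially diluted and plated on TSA with increasing oxacillin or BPR, CFU counted after 48 h at 37°C. Colonies from subpopulations growing at high oxacillin or BPR were picked, restreaked on antibiotic-free TSA for three passages, then retested by population analysis.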

Experiment [2] has as its system Staphylococcus aureus. Briefly: Antimicrobial activity against methicillin-resistant Staphylococcus aureus HAR22 by Etest. In kind it is functional. Put shortly: as §1
Experiment [3] relates to Staphylococcus aureus. The experiment in a line: Antimicrobial activity against methicillin-resistant Staphylococcus aureus USA300 by Etest. It counts as functional. In outline: as §1
Experiment [4] relates to Staphylococcus aureus. Briefly: Antimicrobial activity against methicillin-resistant Staphylococcus aureus COL by Etest. It counts as functional. Put shortly: as §1
The subject of experiment [5] is Staphylococcus aureus. The experiment in a line: Antimicrobial activity against methicillin-resistant Staphylococcus aureus HPV107 assessed as concentration required for bacterial subpopulation growth. In kind it is functional. Put shortly:
as §1

Experiment [6] relates to Staphylococcus aureus. The experiment in a line: Antimicrobial activity against methicillin-resistant Staphylococcus aureus HDE288 assessed as concentration required for bacterial subpopulation growth. In kind it is functional. Put shortly: as §1
In experiment [7] the test system is Staphylococcus aureus. The experiment in a line: Antimicrobial activity against methicillin-resistant Staphylococcus aureus BK2529 assessed as concentration required for bacterial subpopulation growth. It counts as functional. In outline: as §1
For experiment [8], the system named is Staphylococcus aureus. The experiment in a line: Antimicrobial activity against methicillin-resistant Staphylococcus aureus E2125 assessed as concentration required for minimum inhibition of oxacillin-resistant subpopulation growth by Etest. It counts as functional. In outline: as §1
The test system of experiment [9] is Staphylococcus aureus. Briefly: Antimicrobial activity against methicillin-resistant Staphylococcus aureus HPV107 assessed as concentration required for minimum inhibition of oxacillin-resistant subpopulation growth by Etest. It counts as functional. In outline:
as §1

The test system of experiment [10] is Staphylococcus aureus. The experiment in a line: Antimicrobial activity against methicillin-resistant Staphylococcus aureus BK2464 assessed as concentration required for minimum inhibition of oxacillin-resistant subpopulation growth by Etest. It counts as functional. In outline:
as §1

In experiment [11] the test system is Staphylococcus aureus. Briefly: Antimicrobial activity against methicillin-resistant Staphylococcus aureus HDE288 assessed as concentration required for minimum inhibition of oxacillin-resistant subpopulation growth by Etest. In kind it is functional. In outline:
as §1

For experiment [12], the system named is Staphylococcus aureus. Briefly: Antimicrobial activity against methicillin-resistant Staphylococcus aureus HAR22 assessed as concentration required for minimum inhibition of oxacillin-resistant subpopulation growth by Etest. In kind it is functional. Put shortly: as §1
The subject of experiment [13] is Staphylococcus aureus. Briefly: Antimicrobial activity against methicillin-resistant Staphylococcus aureus USA300 assessed as concentration required for minimum inhibition of oxacillin-resistant subpopulation growth by Etest. In kind it is functional. Put shortly: as §1
The test system of experiment [14] is Staphylococcus aureus. Briefly: Antimicrobial activity against methicillin-resistant Staphylococcus aureus HDE288 assessed as concentration required for minimum inhibition of BRP-resistant subpopulation growth by Etest. It counts as functional. In outline:
as §1

Experiment [15] deals with Staphylococcus aureus. Briefly: Antimicrobial activity against methicillin-resistant Staphylococcus aureus BK2529 assessed as concentration required for minimum inhibition of BRP-resistant subpopulation growth by Etest. In kind it is functional. Put shortly: as §1
The test system of experiment [16] is Staphylococcus aureus. Briefly: Antimicrobial activity against methicillin-resistant Staphylococcus aureus HAR24 assessed as concentration required for minimum inhibition of BRP-resistant subpopulation growth. It counts as functional. In outline:
as §1

In experiment [17] the test system is Staphylococcus aureus. Briefly: Antimicrobial activity against methicillin-resistant Staphylococcus aureus HAR22 assessed as concentration required for minimum inhibition of BRP-resistant subpopulation growth. It counts as functional. Put shortly:
as §1

Experiment [18] deals with Staphylococcus aureus. The experiment in a line: Antimicrobial activity against methicillin-resistant Staphylococcus aureus HU25 assessed as concentration required for minimum inhibition of BRP-resistant subpopulation growth. In kind it is functional. In outline:
as §1

For experiment [19], the system named is Staphylococcus aureus. The experiment in a line: Antimicrobial activity against vancomycin-intermediate Staphylococcus aureus JH9 obtained from bacteremic patient by Etest. It counts as functional. Put shortly: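 Etest and population analysis: overnight cultures plated on TSA with increasing vancomycin, oxacillin or BPR, CFU counted after 48 h at 37°C. For VRSA strains, vancomycin plates also run with constant 1 µg/ml BPR. Vancomycin Etest read after overnight 37°C incubation on TSA with or without 1 µg/ml BPR.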

Experiment [20] deals with T1, Penicillin-binding protein 4 (Staphylococcus aureus (strain COL)) (UniProt A0A0H2WY27).
T1 sequence (whole entry): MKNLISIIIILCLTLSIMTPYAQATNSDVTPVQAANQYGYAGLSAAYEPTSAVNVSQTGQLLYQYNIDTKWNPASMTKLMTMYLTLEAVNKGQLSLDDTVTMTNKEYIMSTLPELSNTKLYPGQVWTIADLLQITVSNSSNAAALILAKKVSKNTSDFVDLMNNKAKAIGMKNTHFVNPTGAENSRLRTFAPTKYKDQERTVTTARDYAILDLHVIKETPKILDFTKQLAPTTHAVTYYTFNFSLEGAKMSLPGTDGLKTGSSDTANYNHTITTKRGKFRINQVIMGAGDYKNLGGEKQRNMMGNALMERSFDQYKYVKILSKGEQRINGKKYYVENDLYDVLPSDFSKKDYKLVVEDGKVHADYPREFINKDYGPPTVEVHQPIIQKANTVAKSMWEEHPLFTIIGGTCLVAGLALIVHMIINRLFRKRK
Briefly: Displacement of benzyl-[14C]penicillin from Staphylococcus aureus PBP4 by in vitro competitive assay. Particulars: Staphylococcus aureus subsp. aureus COL. Put shortly: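 Membranes came from late-exponential cells of RU130, a PBP 2 insertional mutant of COL. Samples of 150 µg protein were preincubated with increasing drug concentrations for 10 min at 30°C, then labeled with benzyl[14C]penicillin at 20 µg/ml for 10 min at 37°C. The reaction was stopped with excess unlabeled benzylpenicillin in SDS. Read-out was SDS-PAGE with phosphor-screen exposure for 2 weeks.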

The target in experiment [21] is T2, MecA (Staphylococcus aureus) (UniProt Q7DHH4).
T2 sequence (whole entry): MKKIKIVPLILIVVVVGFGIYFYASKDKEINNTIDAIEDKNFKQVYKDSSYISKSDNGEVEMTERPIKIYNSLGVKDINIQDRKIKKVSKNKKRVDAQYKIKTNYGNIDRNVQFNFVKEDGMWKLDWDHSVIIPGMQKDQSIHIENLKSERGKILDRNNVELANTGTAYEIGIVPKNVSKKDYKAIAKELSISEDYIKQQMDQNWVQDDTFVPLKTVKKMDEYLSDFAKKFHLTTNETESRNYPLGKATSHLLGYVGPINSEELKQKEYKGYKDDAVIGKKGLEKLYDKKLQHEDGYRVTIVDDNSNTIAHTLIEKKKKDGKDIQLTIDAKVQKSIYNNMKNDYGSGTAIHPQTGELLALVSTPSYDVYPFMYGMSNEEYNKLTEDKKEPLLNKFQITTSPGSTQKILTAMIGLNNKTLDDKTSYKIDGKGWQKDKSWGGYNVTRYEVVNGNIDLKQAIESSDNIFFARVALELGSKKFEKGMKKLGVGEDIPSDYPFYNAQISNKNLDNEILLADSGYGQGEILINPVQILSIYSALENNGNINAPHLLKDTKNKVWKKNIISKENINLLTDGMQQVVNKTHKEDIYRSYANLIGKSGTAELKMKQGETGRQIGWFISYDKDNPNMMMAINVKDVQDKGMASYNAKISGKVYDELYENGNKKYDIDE
Briefly: Inhibition of methicillin-resistant Staphylococcus aureus COL PBP2a at 10 uM by competitive assay. Particulars: Staphylococcus aureus subsp. aureus COL. Put shortly: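 Purified soluble PBP 2A (mecA expressed in E. coli, 97% pure) at 0.8 µM, preincubated with drug 30 min at 30°C. Then 20 µM Bocillin FL added for 10 min at 37°C, quenched with SDS-PAGE buffer and boiled. Drug range 0.5–20 µM; for IC50, BPR 0.5–200 µM or oxacillin 5–6,000 µM. Curve fitting.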

Experiment [22] deals with Staphylococcus aureus. The experiment in a line: Effect on cell wall composition of Staphylococcus aureus COL at 0.4 ug/ml by HPLC method. It counts as functional, organism-based. Put shortly:
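Strain COL was grown in 1-liter cultures at 37°C to OD620 0.4, with or without drug at 0.4 µg/ml in the medium. Peptidoglycan was then purified and analysed by HPLC elution profile.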

≈ marks a conversion by molar mass, not a printed value. Calls of active or inactive are those of the source. No cut-off for these calls is given here.

In general, MIC refers to the lowest concentration found to suppress growth. A higher MIC goes with a less susceptible organism. By inhibition is commonly meant the share of the control response that was lost under treatment. As to `Nc1nc(/C(=N/O)C(=O)N[C@@H]2C(=O)N3C(C(=O)O)=C(/C=C4\CCN([C@@H]5CCNC5)C4=O)CS[C@H]23)ns1` [CEFTOBIPROLE], the MIC came to 1.5 mg/L (≈ 2.81 µM) in experiment [1]; 0.8 mg/L (≈ 1.5 µM) in experiment [2]; 1.5 mg/L (≈ 2.81 µM) in experiment [3]; 3 mg/L (≈ 5.61 µM) in experiment [4]; 0.8 mg/L (≈ 1.5 µM) in experiment [19]. Moreover, the Activity was found to be 3 µg/mL in experiment [5]; 3 µg/mL in experiment [6]; 3 µg/mL in experiment [7]; 0.8 µg/mL in experiment [8]; 0.8 µg/mL in experiment [9]; 1.5 µg/mL in [10]. Also, the Activity worked out at 1.5 µg/mL in experiment [11]; 0.8 µg/mL in experiment [12]; 1.5 µg/mL in experiment [13]; 1.5 µg/mL in [14]; 1.5 µg/mL in experiment [15]; 3 µg/mL in experiment [16]. The Activity in experiment [17] and in [18] was 3 µg/mL throughout. In addition, the result in experiment [20] and in [22] was Active. The same molecule yielded an inhibition in [21] of 66%.
